CaV13 FRET inh – Disruptors of the CACNA1D IQ motif to Ca2+-dependent inactivation inhibitor domain association, primary screening, Förster resonance energy transfer in intact living …; hit rate 0.098% among 340,000; HEK cells, CFP/YFP FRET ICDI-IQ, plate reader, 10 min; percent FRET-ratio fall versus neutral wells; inhibition, % at 12.3 µM;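 active means mean replicate inhibition of at least 30% and at least 1% of replicates passing that level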
Runt-CBFb FRET – inhibitors of human RUNX1 Runt domain binding to CBFb; AID 1496; Q01196+Q13951; inhibition, % at 20 µM; hit rate 0.46% among 220,000; Cerulean-Runt/Venus-CBFb FRET ratio 530/480, 1 h;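 active means inhibition over about 50% at 20 µM in the single-dose screen, limit read from the data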
Target sequence (Q01196 whole entry, looked up, the tested form may be a part): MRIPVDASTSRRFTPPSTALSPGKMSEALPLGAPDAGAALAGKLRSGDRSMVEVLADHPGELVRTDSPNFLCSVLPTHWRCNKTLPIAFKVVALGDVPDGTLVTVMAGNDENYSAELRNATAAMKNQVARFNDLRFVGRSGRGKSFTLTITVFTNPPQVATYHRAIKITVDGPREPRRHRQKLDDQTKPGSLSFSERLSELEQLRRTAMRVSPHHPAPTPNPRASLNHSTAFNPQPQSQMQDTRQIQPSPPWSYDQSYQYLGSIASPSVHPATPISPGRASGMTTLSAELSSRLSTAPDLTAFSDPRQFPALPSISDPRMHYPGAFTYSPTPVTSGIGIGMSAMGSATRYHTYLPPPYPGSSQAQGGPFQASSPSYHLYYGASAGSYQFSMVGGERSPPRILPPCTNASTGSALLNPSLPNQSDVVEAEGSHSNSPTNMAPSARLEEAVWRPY
Target sequence (Q13951 whole entry, looked up, the tested form may be a part): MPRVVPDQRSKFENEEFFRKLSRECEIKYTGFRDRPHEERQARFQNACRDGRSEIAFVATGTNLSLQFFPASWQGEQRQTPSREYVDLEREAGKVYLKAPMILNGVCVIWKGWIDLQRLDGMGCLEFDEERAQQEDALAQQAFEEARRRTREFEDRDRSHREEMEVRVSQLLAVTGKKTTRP
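Assay system: Cerulean-Runt domain fusion protein, energy donor; Signal: fluorescence energy transfer, 422 nm excitation, 530/480 nm emission; Timing: 1 h compound exposure, room temperature; Control set: unlabeled CBFb; Medium: Tris buffer pH 7.5 with salts and BSA; Compound: single test concentration of 20 µM, 1% DMSO final; Probe or stimulus: Venus-CBFb 100 nM.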
RanGTP-Impb inh – disruptors of Ran-importin-beta complex formation – biochemical, FRET, CFP-Ran, YFP-importin-beta, homogeneous, primary screen. cell-free CFP-Ran/YFP-importin-beta FRET ratio. inhibition, % (test concentration not listed). hit rate 1.1% among 300,000. AID 2216;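 active means more than half of the replicate wells show a fall in the fluorescence ratio signal beyond about 16%, limit read from the data, passing the limit was not always enough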
Runt-SMMHC FRET – blocks binding of human RUNX1 Runt domain to CBFb-SMMHC. inhibition, % at 20 µM. Cerulean-Runt/Venus-CBFb-SMMHC FRET ratio 530/480, 1 h. AID 1434. hit rate 0.74% among 220,000. Q01196+Q13951;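 active means mean inhibition across duplicate retests at 20 µM reaching about 50%, limit read from the data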;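 further: inhibitors lower the FRET ratio by blocking Runt binding to CBFb-SMMHC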
Numbers stand for hits; n = inactive; u = inconclusive; x = not tested or not shown; + = active, no number. Rows were chosen to be rich in hits. Some 1.2% of all compounds tested hit in one or more screens of this group.

SMILES	CaV13 FRET inh	Runt-CBFb FRET	RanGTP-Impb inh	Runt-SMMHC FRET
O=C1C=CC(=O)N1c1cccc(-c2ccccc2)c1	n	n	n	73.2
CCOC(=O)c1cc(C(=O)OCC)c2cccc(C)n2c1=O	x	n	36	n
Cc1cc(C)cc(NC(=S)NCc2cccn2C)c1	n	n	n	n
CCN1CCS/C1=C/C=C/C1=[N+](CC)CCS1	x	140	n	120
Cc1ccnc(NC(=O)c2cc(S(=O)(=O)N3CCCCC3)ccc2Cl)c1	n	n	n	n
CCNC(=S)NC(=NCc1cccnc1)Nc1nc(C)cc(C)n1	n	x	19.1	x
CC1CN(Cc2c(O)ccc3c2oc(=O)c2ccccc23)CC(C)O1 (centres undefined)	n	n	n	n
COC(=O)/C=C1\Nc2ccc(Cl)cc2C(=O)NC1=O	n	x	x	x
Cc1sccc1C1C(C#N)=C(N)SC(N)=C1C#N	x	n	68.1	n
Nc1c(/C=C2\C=Nc3ccccc32)c(=O)nc2sc(CC(=O)N3CCOCC3)nn12	n	x	20	x
COc1ccc(C2C(C#N)=C(N)Oc3cc(O)ccc32)cc1C (centres undefined)	n	x	67.1	x
N=c1c(C(=O)NCc2ccc(F)cc2)cc2c(=O)n3ccccc3nc2n1Cc1cccnc1	n	n	180.6	59.0
Cc1ccccc1C(=O)Nc1ccnn1C1CCN(C(C)Cc2ccccc2F)CC1 (centres undefined)	n	x	u	x
Cc1cc(/C=C2\SC(=S)N(C)C2=O)c(C)n1-c1cccc(O)c1	n	n	36	n
Cc1cc(NCCCN2CCOCC2)n2c(nc3ccccc32)c1C#N	n	n	30	n
COCCNC(=S)N=Nc1c(O)[nH]c2c(C)cc(C)cc12	n	n	156.3	n
O=C(COc1ncnc2ccccc12)Nc1cc(S(=O)(=O)N2CCOCC2)ccc1Cl	n	n	n	n
CCOC(=O)C1=CCN(S(=O)(=O)c2ccccc2Cl)C1c1ccc(C)cc1 (centres undefined)	n	x	x	x
CCN1C(=C(C#N)C#N)C=Cc2cc(C)ccc21	n	n	52	77
O=c1[nH]nc(Cc2ncc(C(F)(F)F)cc2Cl)c2ccccc12	n	x	n	x
Cc1ccc(-n2c(N)c(S(=O)(=O)c3ccccc3)c3nc4ccccc4nc32)cc1	n	x	n	n
Cc1ccc2nc3c(cc(C(=O)NCC4CCCO4)c(=N)n3CCCOC(C)C)c(=O)n2c1 (centres undefined)	n	n	x	n
Cc1c(N2C(=O)CSC2c2ccc(F)cc2)c(=O)n(-c2ccccc2)n1C (centres undefined)	n	n	n	n
COc1cccc(CNC(=O)[C@H]2CCCN2C(=O)[C@H]2CCCN2)c1	n	x	x	x
Cc1ccc(S(=O)(=O)c2cc3c(=O)n4ccccc4nc3n(C)c2=N)cc1	79.6	96.9	173.9	62.0
SMILES	CaV13 FRET inh	Runt-CBFb FRET	RanGTP-Impb inh	Runt-SMMHC FRET
COc1ccc(/C=C/C(=O)c2ccc(Cl)cc2)c(OC)c1	n	n	20.5	n
COc1ccc(CNC(=O)COC(=O)CCN2C(=O)C3CC=CCC3C2=O)cc1OC (centres undefined)	n	x	x	x
CC1(C)CC(=O)C2=C(C1)OC(c1ccc(O)cc1)C(C#N)=C2N (centres undefined)	n	n	n	n
Cc1ccc(NC(=O)C23CCC(C)(C(=O)[C@H]2Br)C3(C)C)cc1 (some centres undefined)	n	n	n	n
COc1ccc(CCn2c(=N)c(C(=O)NCc3ccco3)cc3c(=O)n4ccccc4nc32)cc1	n	87.4	21.9	n
COC(=O)c1c(NC(=O)C(C)(C)C)sc2c1CCN(Cc1ccccc1)C2	n	x	32.4	x
N#Cc1c(N)nc2c3c(sc(=N)c2c1N)NC(=O)CC3c1ccccc1 (centres undefined)	n	n	119	n
Nc1ncc(Br)cc1S(=O)(=O)NCCC(=O)NC1CCCCC1	n	x	n	x
O=Cc1c(N2CCN(CCO)CC2)nc2ccccn2c1=O	n	x	78.9	x
Cc1cc(C)n(-c2ccc(S(=O)(=O)N3CCCC3)cc2[N+](=O)[O-])n1	n	n	n	n
CCOC(=O)N1CCC(NC(=O)c2ccc(Cl)cc2)CC1	n	n	n	n
CCC(=O)c1cc2c(C)cc(=O)oc2c(C)c1O	x	n	n	n
O=C(CC1C(=O)NCCN1CCCc1ccccc1)NCCc1ccccc1Cl (centres undefined)	n	x	n	x
COc1cc([N+](=O)[O-])ccc1N/C=C/C(=O)c1cccs1	n	n	26	n
Cc1ccc(OCCNS(=O)(=O)c2cccs2)cc1	n	n	n	n
COC(=O)C1Cc2c([nH]c3ccccc23)C2(CCN(Cc3ccccc3)CC2)N1 (centres undefined)	n	x	n	x
COc1ccccc1-n1cnc2cc(NCc3ccco3)ccc21	n	n	n	n
CCN(CC)Cc1c(O)c(Cl)cc2c(C)cc(=O)oc12	35	76	n	138
CCOc1ccc(CNc2ccc3c(c2)ncn3C)cc1	n	n	n	n
Cc1nnc(Sc2c(N)n(C)c(=O)[nH]c2=O)s1	n	n	18.9	n
CN1C(=S)SC(/[N+]([O-])=C/c2c(F)cccc2Cl)C1(C)C (centres undefined)	n	n	n	n
Oc1cc2c(cc1O)C1c3ccc(O)c(O)c3OCC1(O)C2 (centres undefined)	x	62.9	x	58.6
O=c1oc2ccccc2cc1-c1nc2ccccc2o1	n	n	x	n
O=C(Nc1nc(-c2cccnc2)cs1)c1ccccc1[N+](=O)[O-]	n	n	17.9	n

High-throughput results as filed in PubChem.
